Assay results as given in ChEMBL document CHEMBL3808334, “Synthesis and in vitro evaluation of novel triazine analogues as anticancer agents and their interaction studies with bovine serum albumin” (Eur J Med Chem, 2016).

Legend:
Type in all cases: functional
[1] = test system: SN12C; test: Growth inhibition of human SN12C cells assessed as cell growth at 10^-4 M incubated for 48 hrs by sulforhodamine B assay; details: read-out: Activity
[2] = Growth inhibition of human DU145 cells assessed as cell growth at 10^-4 M incubated for 48 hrs by sulforhodamine B assay; details: DU-145, 48 h, read-out: Activity
Procedure, shortened: (§1)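 Cells seeded at 5,000–40,000/well according to doubling time and preincubated 24 h at 37 °C, 5% CO2. Time-zero plates were TCA-fixed. DMSO concentrate was diluted in medium with 50 µg/ml gentamicin to give five concentrations (10-fold or ½ log steps), then exposed 48 h. Cells were TCA-fixed, stained with 0.4% SRB and read at 515 nm. Percent growth was taken against time-zero and control; GI50, TGI and LC50 derived.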

[3] = test system: SK-MEL-2; test: Growth inhibition of human SK-MEL-2 cells incubated for 48 hrs by sulforhodamine B assay; details: SK-MEL-2, 48 h
Procedure, shortened: (§2)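 Cells were plated at 5,000–40,000 per well according to doubling time and preincubated 24 h at 37 °C in 5% CO2; time-zero plates were then TCA-fixed. Five concentrations (10-fold or ½-log dilutions, DMSO stock) were incubated 48 h. Cells were TCA-fixed, stained with 0.4% SRB and read at 515 nm. GI50 was taken where [(Ti−Tz)/(C−Tz)]×100 = 50.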

[4] = test system: MDA-MB-231; test: Growth inhibition of human MDA-MB-231 cells incubated for 48 hrs by sulforhodamine B assay; details: MDA-MB-231, 48 h; procedure, shortened: as §2
[5] = test system: NCI/ADR-RES; test: Growth inhibition of human NCI/ADR-RES cells assessed as cell growth at 10^-5 M incubated for 48 hrs by sulforhodamine B assay; details: read-out: Activity
[6] = test system: ACHN; test: Growth inhibition of human ACHN cells assessed as cell growth at 10^-8 M incubated for 48 hrs by sulforhodamine B assay; details: read-out: Activity
Procedure, shortened: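 Five-dose assay: five concentrations from 10-fold or ½-log serial dilutions. Cells are plated at 5,000–40,000 per well according to doubling time, grown 24 h, then exposed 48 h at 37 °C, 5% CO₂. Fixed with cold 50% TCA (final addition) for 60 min at 4 °C and stained with 0.4% SRB in 1% acetic acid. Bound dye is solubilized in 10 mM Tris base and read at 515 nm. GI₅₀ is where [(Ti−Tz)/(C−Tz)]×100 = 50, with a time-zero plate as Tz.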

[7] = test system: NCI-H322M; test: Growth inhibition of human NCI-H322M cells assessed as cell growth at 10^-7 M incubated for 48 hrs by sulforhodamine B assay; details: read-out: Activity
[8] = Growth inhibition of human COLO205 cells assessed as cell growth at 10^-7 M incubated for 48 hrs by sulforhodamine B assay; details: COLO 205, 48 h, read-out: Activity; procedure, shortened: as §1
[9] = Growth inhibition of human Hs 578T cells assessed as cell growth at 10^-5 M incubated for 48 hrs by sulforhodamine B assay; details: read-out: Activity
[10] = test system: CCRF-CEM; test: Growth inhibition of human CCRF-CEM cells assessed as cell growth at 10^-4 M incubated for 48 hrs by sulforhodamine B assay; details: read-out: Activity
Procedure, shortened: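 Leukemia line in the five-dose format: five concentrations from 10-fold or ½-log serial dilutions. Plated at 5,000–40,000 cells per well, preincubated 24 h, then compound added for 48 h at 37 °C, 5% CO₂. Sulforhodamine B absorbance read at 515 nm. Growth is computed against time-zero (Tz) and control (C) readings; GI₅₀ is where [(Ti−Tz)/(C−Tz)]×100 = 50.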

[11] = test system: NCI-H23; test: Growth inhibition of human NCI-H23 cells assessed as cell growth at 10^-4 M incubated for 48 hrs by sulforhodamine B assay; details: NCI-H23, 48 h, read-out: Activity
[12] = Growth inhibition of human SF268 cells assessed as cell growth at 10^-4 M incubated for 48 hrs by sulforhodamine B assay; details: SF-268, 48 h, read-out: Activity
[13] = Growth inhibition of human SF539 cells assessed as cell growth at 10^-7 M incubated for 48 hrs by sulforhodamine B assay; details: SF-539, 48 h, read-out: Activity
[14] = test system: U-251; test: Growth inhibition of human U251 cells assessed as cell growth at 10^-7 M incubated for 48 hrs by sulforhodamine B assay; details: U-251, 48 h, read-out: Activity
[15] = Growth inhibition of human OVCAR8 cells assessed as cell growth at 10^-4 M incubated for 48 hrs by sulforhodamine B assay; details: OVCAR-8, 48 h, read-out: Activity
[16] = Growth inhibition of human OVCAR8 cells assessed as cell growth at 10^-7 M incubated for 48 hrs by sulforhodamine B assay; details: OVCAR-8, 48 h, read-out: Activity
[17] = Growth inhibition of human OVCAR3 cells assessed as cell growth at 10 uM incubated for 48 hrs by sulforhodamine B assay; details: OVCAR-3, 48 h, read-out: Activity
[18] = test system: MDA-MB-468; test: Growth inhibition of human MDA-MB-468 cells assessed as cell growth at 10^-7 M incubated for 48 hrs by sulforhodamine B assay; details: MDA-MB-468, 48 h, read-out: Activity
[19] = Growth inhibition of human RPMI8226 cells assessed as cell growth at 10^-6 M incubated for 48 hrs by sulforhodamine B assay; details: RPMI-8226, 48 h, read-out: Activity
[20] = test system: EKVX; test: Growth inhibition of human EKVX cells assessed as cell growth at 10^-6 M incubated for 48 hrs by sulforhodamine B assay; details: read-out: Activity; procedure, shortened: as §1
[21] = Growth inhibition of human SW620 cells assessed as cell growth at 10^-8 M incubated for 48 hrs by sulforhodamine B assay; details: SW-620, 48 h, read-out: Activity
[22] = Growth inhibition of human OVCAR8 cells assessed as cell growth at 10^-6 M incubated for 48 hrs by sulforhodamine B assay; details: OVCAR-8, 48 h, read-out: Activity
[23] = Growth inhibition of human HCC2998 cells assessed as cell growth at 10^-5 M incubated for 48 hrs by sulforhodamine B assay; details: HCC 2998, 48 h, read-out: Activity; procedure, shortened: as §1
[24] = test system: SK-MEL-28; test: Growth inhibition of human SK-MEL-28 cells assessed as cell growth at 10^-5 M incubated for 48 hrs by sulforhodamine B assay; details: SK-MEL-28, 48 h, read-out: Activity
[25] = test system: CCRF-CEM; test: Growth inhibition of human CCRF-CEM cells assessed as cell growth at 10 uM incubated for 48 hrs by sulforhodamine B assay; details: read-out: Activity
Procedure, shortened: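 One-dose screen at 10 µM final. Cells are plated at 5,000–40,000 per well according to doubling time and preincubated 24 h at 37 °C, 5% CO₂. Compound (DMSO stock diluted in medium with 50 µg/ml gentamicin) is then added for 48 h. Growth percent is read by sulforhodamine B staining, absorbance at 515 nm.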

[26] = read-out: LC50 (the source's name)
[27] = read-out: pLC50 (the source's name) (converted)

c1ccc(-c2nc(Nc3ccc(-c4nc5ccccc5[nH]4)cc3)nc(N3CCOCC3)n2)cc1
growth at 100 µM [1]: -59% | growth at 100 µM [2]: -100% | GI50 ([3]; read-out: GI50): 1.97 µM | CC50 [3, 26]: 6.55 µM | TGI ([3]; read-out: TGI): 3.59 µM | GI50 ([3]; read-out: pGI50 (converted)): 1.95 µM | CC50 [3, 27]: 6.61 µM | TGI ([3]; read-out: pTGI (converted)): 3.63 µM | GI50 ([4]; read-out: GI50): 1.29 µM | CC50 [4, 26]: 9.4 µM | TGI ([4]; read-out: TGI): 3.48 µM | GI50 ([4]; read-out: pGI50 (converted)): 1.29 µM | CC50 [4, 27]: 9.33 µM | TGI ([4]; read-out: pTGI (converted)): 3.47 µM | growth at 10 µM [5]: -28% | growth at 0.01 µM [6]: 96% | growth at 0.1 µM [7]: 101% | growth at 0.1 µM [8]: 91% | growth at 10 µM [9]: -22% | growth at 100 µM [10]: -36% | growth at 100 µM [11]: -51% | growth at 100 µM [12]: -78% | growth at 0.1 µM [13]: 93% | growth at 0.1 µM [14]: 110% | growth at 100 µM [15]: -61% | growth at 0.1 µM [16]: 104% | growth at 10 µM [17]: -73.4% | growth at 0.1 µM [18]: 112% | growth at 1 µM [19]: 54% | growth at 1 µM [20]: 81% | growth at 0.01 µM [21]: 98% | growth at 1 µM [22]: 89% | growth at 10 µM [23]: -62% | growth at 10 µM [24]: -86% | growth at 10 µM [25]: -15.7%
